Sampled rows, rich in hits. Any-hit rate of the full collection: about 2.9%.
OX1R antag-1: blocks the human orexin 1 receptor; O43613; OX1R-expressing cells, FRET antagonist read-out; inhibition, % at 6.6 µM; actives 1.8% (n = 330,000); AID 485270; in the data active = inhibition mostly above about 38%, no sharp cut-off; inactive = mostly below about 40%;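 also: 0% = agonist challenge alone and 100% = reference antagonist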
Target sequence (O43613 whole entry, looked up): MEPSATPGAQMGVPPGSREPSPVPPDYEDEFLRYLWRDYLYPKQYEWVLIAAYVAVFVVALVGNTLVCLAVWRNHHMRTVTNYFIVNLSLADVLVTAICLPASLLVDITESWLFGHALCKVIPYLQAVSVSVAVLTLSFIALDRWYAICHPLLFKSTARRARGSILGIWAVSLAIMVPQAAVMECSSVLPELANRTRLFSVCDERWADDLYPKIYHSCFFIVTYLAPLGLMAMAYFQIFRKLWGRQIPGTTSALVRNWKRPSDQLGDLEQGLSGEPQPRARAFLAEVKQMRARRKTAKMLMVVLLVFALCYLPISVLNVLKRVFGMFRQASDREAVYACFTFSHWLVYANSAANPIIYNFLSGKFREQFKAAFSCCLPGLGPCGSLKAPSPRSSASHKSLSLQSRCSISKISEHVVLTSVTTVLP
CHO-K1 Ca antag: nonselective inhibitor or artifact in parental CHO-K1 cells; ATP-induced calcium, Fluo-8 fluorescence; inhibition, % at 3 µM; actives 0.6% (n = 360,000);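 active = inhibition above a per-plate cutoff, the plate's mean sample inhibition plus 3 SD, cut at about 24% in these data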;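 also: 0% = DMSO plus EC80 ATP and 100% = DMSO alone without ATP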
CHO-K1 Ca ag: counter-screen for M1 agonists: effect in parental CHO-K1 cells; actives 0.48% (n = 360,000); AID 602248; Fluo-8 calcium fluorescence; scaled to maximal ATP response, vehicle zero; activation, % at 3 µM; in the data active = activation above about 15%;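 also: untransfected CHO-K1 host cells lacking M1 receptor as counterscreen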
OX1R antag-2: antagonists of human orexin 1 receptor; O43613; CHO/OX1R cells, Fluo-8 calcium fluorescence, orexin A; inhibition, % at 5 µM; actives 0.43% (n = 330,000);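 active = inhibition above its plate's threshold, mean inhibition of all tested compounds on the plate plus 3 SD, cut at about 37% in these data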;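 also: 0% = orexin A challenge wells and 100% = SB-334867-A antagonist wells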
CHO-K1 Ca PAM: nonselective activator or artifact in parental CHO-K1 calcium assay | actives 0.02% (n = 360,000) | AID 602247 | activation, % at 3 µM | ATP EC20, Fluo-8 calcium fluorescence; 0% at ATP EC20, 100% at ATP max;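 active = activation above the run cutoff, the mean activation of all test compounds plus 3 SD, cut at about 40% in these data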;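 also: peak over basal fluorescence ratio in a 140 s read after ATP addition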
CHO parental Ca: counter-screen for OX1R antagonists: effect in parental CHO cells; actives 0.63% (n = 330,000); parental CHO-K1, ATP-induced calcium, Fluo-8 fluorescence; inhibition, % at 5.6 µM;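 active = inhibition above that plate's mean sample inhibition plus 3 SD, cut at about 26% in these data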;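 also: 0% = ATP-challenged DMSO wells and 100% = DMSO wells without ATP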
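Material: Parental CHO cells | Reagent: ATP | Compound dosing: Single nominal dose of 5.6 µM per compound | Detection: Intracellular calcium via Fluo-8 no-wash fluorescent dye | Read-out: % inhibition of ATP-induced calcium mobilization | Benchmarks: Low control ATP plus DMSO, high control DMSO only | Replicates: Singlicate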
* hit, by the source's call.

What do the screens show for `CN1CCN(C(=O)OC2CC3CC2[C@H]2CCCCN2C3=O)CC1` (some centres undefined)?
CHO-K1 Ca antag: -11.0; CHO-K1 Ca ag: 1.8; CHO-K1 Ca PAM: 16.3

How did Cc1c(O)c(CN2CCCC2)cc2c3c(c(=O)oc12)CCC3 do in these assays?
OX1R antag-1: 23.5; CHO-K1 Ca antag: -6.7; CHO-K1 Ca ag: 0.0; OX1R antag-2: -13.6; CHO-K1 Ca PAM: 7.6; CHO parental Ca: -10.8

How did CCn1c(Cn2nnc(-c3ccccc3)n2)nnc1SCC(=O)Nc1cccc(C)c1C do in these assays?
OX1R antag-1: 76.7*; CHO-K1 Ca antag: -1.6; CHO-K1 Ca ag: 1.3; OX1R antag-2: 5.8; CHO-K1 Ca PAM: 15.7; CHO parental Ca: -15.3

Results for CC(=O)NC(c1ccccc1)c1nc(-c2cccc(C(F)(F)F)c2)cs1 (centres undefined) ?
CHO-K1 Ca antag: 29.3*; CHO-K1 Ca ag: 1.2; CHO-K1 Ca PAM: -15.6

How did CCOC(=O)NNc1ccc2nonc2c1[N+](=O)[O-] do in these assays?
OX1R antag-1: 34.7*; OX1R antag-2: -13.9; CHO parental Ca: -12.6

How did COC(=O)c1nc2nc(-c3cccs3)cc(C(F)(F)F)n2n1 do in these assays?
OX1R antag-1: 76.5*; CHO-K1 Ca antag: -1.5; CHO-K1 Ca ag: 0.0; OX1R antag-2: -5.4; CHO-K1 Ca PAM: 8.2; CHO parental Ca: -3.6

Results for O=[N+]([O-])c1ccc(Cl)c(S(=O)(=O)Nc2ccc3cn[nH]c3c2)c1 ?
OX1R antag-1: 14.6; CHO-K1 Ca antag: -5.8; CHO-K1 Ca ag: 0.8; OX1R antag-2: -3.1; CHO-K1 Ca PAM: 12.5; CHO parental Ca: -9.6

Results for COC(=O)C1=C(C)NC(=S)NC1c1sccc1C (centres undefined) ?
OX1R antag-1: 9.2; CHO-K1 Ca antag: -9.1; CHO-K1 Ca ag: 0.2; OX1R antag-2: -3.6; CHO-K1 Ca PAM: -1.3; CHO parental Ca: -7.9

Results for NC(=O)CN1C(=O)NC2(CCCc3sccc32)C1=O (centres undefined) ?
OX1R antag-1: 7.4; CHO-K1 Ca antag: -16.6; CHO-K1 Ca ag: -0.5; OX1R antag-2: -14.0; CHO-K1 Ca PAM: 3.4; CHO parental Ca: -2.0

How did CCN(CC(=O)Nc1ccc(OC)c(Cl)c1)CC(=O)NC(C)C do in these assays?
OX1R antag-1: 5.9; CHO-K1 Ca antag: 1.4; CHO-K1 Ca ag: 4.3; OX1R antag-2: -22.1; CHO-K1 Ca PAM: -5.9; CHO parental Ca: -11.1

Results for COc1ccc(S(=O)(=O)NCCC(=O)Nc2ccc(C)cc2)cc1 ?
OX1R antag-1: 15.8; CHO-K1 Ca antag: -20.1; CHO-K1 Ca ag: 5.0; OX1R antag-2: -9.6; CHO-K1 Ca PAM: 31.1; CHO parental Ca: -12.6

How did CC(C)Oc1ccc(C(CCNCc2ccc(O)cc2)c2ccccc2)cc1 (centres undefined) do in these assays?
CHO-K1 Ca antag: 14.7; CHO-K1 Ca ag: 20.8*; CHO-K1 Ca PAM: 2.4

How did COc1ccc(N(C)C(=O)C2CCCN2S(=O)(=O)c2cccc3nsnc23)cc1 (centres undefined) do in these assays?
OX1R antag-1: 23.1; CHO-K1 Ca antag: -14.1; CHO-K1 Ca ag: 1.0; OX1R antag-2: -19.9; CHO-K1 Ca PAM: 11.0; CHO parental Ca: -8.6

What do the screens show for `COc1ccc(-n2nnnc2/C=C\Nc2ccccc2C(=O)c2ccccc2)cc1`?
OX1R antag-1: 16.6; CHO-K1 Ca antag: -7.9; CHO-K1 Ca ag: -0.1; OX1R antag-2: -7.4; CHO-K1 Ca PAM: 10.1; CHO parental Ca: 7.7

What do the screens show for `COC1OC(CO)C(O)C(O)C1O` (centres undefined)?
OX1R antag-1: 9.3; CHO-K1 Ca antag: 7.4; CHO-K1 Ca ag: -0.2; OX1R antag-2: 2.3; CHO-K1 Ca PAM: -11.5; CHO parental Ca: -7.0

What do the screens show for `COc1cccc(-c2cnc(C(O)c3ccc(-c4ccccc4)cc3)[nH]2)c1` (centres undefined)?
CHO-K1 Ca antag: -2.0; CHO-K1 Ca ag: 0.0; CHO-K1 Ca PAM: -3.2

What do the screens show for `CC(C)(C)OC(=O)N1C[C@H](O)C[C@H]1C(=O)OCC(=O)c1ccc([N+](=O)[O-])cc1`?
OX1R antag-1: 36.6*; CHO-K1 Ca antag: 7.4; CHO-K1 Ca ag: -0.1; OX1R antag-2: -4.5; CHO-K1 Ca PAM: 6.5; CHO parental Ca: -3.5

High-throughput results (PubChem)
